# The list is not random: actives were taken first. Their share in the collection is about 1.7%.
# Vif inh – blocks HIV Vif function | HEK293T cells, Vif self-association by quenched fluorescence, imaging, 24 h | inhibition, % at 7.49 µM | actives 0.35% (n = 340,000); in the data active = inhibition above about 50%, passing the limit was not always enough
# SR-BI DiI-HDL act – activators of SR-BI mediated HDL lipid uptake | activation, % at 12.5 µM | actives 0.096% (n = 320,000) | CHO ldlA[mSR-BI] cells, DiI-HDL uptake fluorescence, 3 h; 100 = double the neutral-control signal;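 active = mean replicate activation of at least 60% and every replicate at or above 60%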;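 note: 0% = median plate neutral-control signal and 100% = twice that signal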
#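 Material – SR-BI-overexpressing, LDLR-lacking CHO cells · Medium – BSA-supplemented, HEPES-buffered Ham's F12, pH 7.4 · Doses – single concentration · Times – compound with DiI-HDL co-incubation, 3 h at 37 °C · Measured by – bottom-read fluorescence, 550/595 nm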
# V-ATPase pHluor – yeast V-ATPase proton transport regulation by pHLuorin; actives 0.37% (n = 350,000); S. cerevisiae, pHLuorin cytosolic pH fluorescence; AID 504577; response, % at 10 µM; in the data active = response mostly above about 7.3%, no sharp cut-off; inactive = mostly below about 5.4%; note: actives read high
# SR-BI HDL uptake – blocks mouse SR-BI lipid uptake from DiI-HDL; inhibition, % at 12.5 µM; Q61009; ldlA[mSR-BI] CHO cells, DiI-HDL uptake fluorescence, 3 h; AID 488896; actives 0.96% (n = 320,000);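 active = mean replicate inhibition of at least 70% and a set share of replicates each scoring 70 or more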;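 note: 0% = median of neutral control wells and 100% = median of positive control wells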
# CaV13 FRET inh – Primary screen for inhibitors of IQ motif and Ca2+-dependent inactivation inhibitor domain binding in CACNA1D, Förster resonance energy transfer in living cells, …; HEK cells, CFP/YFP FRET ICDI-IQ, plate reader, 10 min; percent FRET-ratio fall versus neutral wells; inhibition, % at 12.3 µM; actives 0.098% (n = 340,000); AID 743397;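 active = mean replicate inhibition of at least 30% and at least 1% of replicates passing that level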;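 note: 0% = median of the neutral control wells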
# NTR1 ag – agonists of human neurotensin receptor NTR1. P30989. NTR1-U2OS beta-arrestin-GFP spot imaging, agonist mode. activation, % at 20 µM. actives 0.17% (n = 330,000). AID 493036;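 active = activation at or above 40% of the spot to cytoplasm intensity ratio, with at least 20 cells analyzed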;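 note: 0% = DMSO without peptide and 100% = 100 nM NTR1 peptide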
# VATPase regulator – regulators of yeast V-ATPase proton transport. shares compounds with V-ATPase pHluor. S. cerevisiae pHLuorin cytosolic pH. response, % at 10 µM. actives 2% (n = 980). AID 602197; in the data active = response above about 24%;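 note: plate controls were vehicle wells for no effect and positive control wells for full effect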
# The depositor's hits bear a star; · = no result shown.
SMILES,Vif inh,SR-BI DiI-HDL act,V-ATPase pHluor,SR-BI HDL uptake,CaV13 FRET inh,NTR1 ag,VATPase regulator
CCN(CC)C(=O)CCSc1nnc(-c2ccncc2)o1,5,8,1,-8,-2,2,·
COc1cccc(CNC(=O)C2CCN(c3ncnc4c3nc3n4CCCCC3)CC2)c1,-2,23,2,-23,-6,1,·
CCC1Oc2ccccc2N(CC(=O)NCc2cccs2)C1=O (stereo not given),9,-1,12*,1,3,-1,1
C1=Cc2ccccc2Nc2ccccc21,0,·,12*,·,-1,0,1
COc1ccc(OC)c(N(CC(=O)N2CCN(Cc3ccccc3)CC2)S(C)(=O)=O)c1,-1,22,3,-22,-6,2,·
O=C(NCc1cccnc1)c1ccc(NC(=O)c2ccc([N+](=O)[O-])cc2)cc1,-14,-5,-1,5,-6,-1,·
CCOc1ccc(-c2nnc(SCC(=O)NC3CC3)o2)cc1,26,-5,10.0*,5,-2,1,-1
Cc1ccc2nc(N3CCN(c4cccc(C)c4C)CC3)c3nnnn3c2c1,22,-9,1,9,-6,15,·
FC(F)(F)c1ccccc1Cc1c(-c2ccco2)nc2c3ccccc3ccn12,·,·,·,·,-7,·,·
CCCc1nnc(NC(=O)CCC(=O)NC2CCCCCC2)s1,6,20,0,-20,-7,1,·
CCOC(=O)C1CCCN(c2c(NCC3CCCN3CC)c(=O)c2=O)C1 (stereo not given),11,3,-1,-3,-6,0,·
CN(C)c1cc[n+](CC(=O)c2ccc(OC(F)F)cc2)cc1,-1,7,-1,-7,1,-1,·
O=C(OC(C(=O)NCc1ccccc1)c1ccccc1F)c1ccco1 (stereo not given),25,11,-2,-11,-4,0,·
Cc1snc(S(=O)(=O)/C(C#N)=N/Nc2cccc(C(F)(F)F)c2)c1C#N,-7,16,25*,-16,·,0,-4
O=C(CSC1=NCCS1)Nc1ccc(F)cc1,-6,20,0,-20,-7,-1,-1
Nc1nc(NCc2ccco2)nc(N2CCCCCC2)c1[N+](=O)[O-],-11,8,23*,-8,-7,11,1
Cc1ccc(C)c(CN2CCCN(Cc3cc(C)ccc3C)S2(=O)=O)c1,2,8,-1,-8,-20,6,·
CCCNC(=O)CCCN1C(=O)c2ccccc2Sc2ncccc21,7,4,9.0*,-4,-4,0,5
CC(C)CNC(C(=O)Nc1ccc([N+](=O)[O-])cc1Br)c1ccccc1 (stereo not given),20,-6,11*,6,-5,5,2
CCc1c(C#N)c(=O)[nH]c(=O)n1-c1ccccc1,-4,3,10.0*,-3,-5,-1,-1
COc1cc(CC(=O)OCC(=O)NC2CC2)cc(OC)c1OC,13,14,2,-14,-10,2,·
COc1ccc(Sc2cc(C(F)(F)F)nc(-c3ccccn3)n2)cc1,-10,34,5,-34,-4,6,·
CCCCOCCCNC(=O)C[C@@H]1C[C@@]2(C(=O)OCC)CCCC=C2N(CCc2ccc(OC)c(OC)c2)C1=O,·,·,·,·,-7,·,·
CC1CCN(c2nc(-c3ccc(F)cc3)cc(C(F)(F)F)n2)CC1,0,-54,8.6*,54,-3,-1,2
CCOc1ccc(NC(=O)CCC(=O)NNC(=O)c2ccco2)cc1,2,7,9.2*,-7,-14,2,3
COc1ccccc1C(=O)COC(=O)CNS(=O)(=O)c1ccc(C)cc1,-1,1,-2,-1,-3,-1,·
COc1ccccc1NC(=O)c1ccc(COc2ccccc2OC)cc1,-12,-3,10*,3,-21,1,1
CC(C)=C(NC(=O)c1ccccc1Br)C(=O)NCCc1nc2ccccc2[nH]1,-1,7,4,-7,-3,0,·

# Bioassay records (PubChem BioAssay)
